Results of several laboratories.
Each line is one published result; the experiments were not run side by side.
Target: Vascular endothelial growth factor receptor 3 (FLT4, Homo sapiens, UniProt P35916)

SMILES | assay | conditions | measurement | result
Nc1ncc(-c2nc(N3CCOCC3)nc(N3CCOCC3)n2)c(C(F)F)n1 | cell-free assay, competition with immobilised ligand | 10 µM | remaining binding | 77%
Cn1cc(-c2cc(F)cc(N3CCn4c(cc5c4CCCC5)C3=O)c2CO)cc(Nc2ccc(N3CCN(C4COC4)CC3)cn2)c1=O | enzyme activity, inhibitor | 0.1 µM | inhibition | 12%
N#CC1(c2ccccn2)CCN(Cc2cc(C(=O)O)c(=O)n3ccccc23)CC1 | cell-free assay, competition with immobilised ligand | 1 µM | remaining binding | 100%
CC(C)(C)c1cc(C=C(C#N)C#N)cc(Br)c1O | enzyme activity, inhibitor | 0.5 µM | remaining activity | 102%
Cc1nn(C)cc1-c1nc2c(N3CCN(Cc4ccc(Cl)cc4)CC3)c(Cl)cnc2[nH]1 | binding, competition with immobilised ligand | 1 µM | remaining binding | 0%
COCc1c(-c2cc3cc(C)cc(OC)c3s2)c2c(N)ncnn2c1CN1CCNC(=O)C1 | cell-free assay, competition with immobilised ligand | 1 µM | inhibition | 93.8%
COc1cc(Nc2ncc(F)c(Nc3ccc4c(n3)NC(=O)C(C)(C)O4)n2)cc(OC)c1OC | binding | 10 µM | inhibition | 100%
O=c1[nH]c2ccccc2n1C1CCN(Cc2ccc(-c3[nH]c4cc5ncnc5cc4nc3-c3ccccc3)cc2)CC1 | cell-free assay | 0.5 µM | remaining signal | 98.7%
COc1ncccc1-c1cnn2ccc(N3CCN(C(=O)OC(C)C)CC3)nc12 | binding, competition with immobilised ligand | 1 µM | remaining binding | 99%
Cn1cncc1[C@@](O)(COc1ccc(C#N)cc1-c1ccc(OC(F)(F)F)cc1)c1ccc(C#N)cc1 | cell-free assay, competition with immobilised ligand | 1 µM | remaining binding | 90%
Cn1cc(-c2cccc(N3CCc4c(sc5c4CC(C)(C)C5)C3=O)c2CO)cc(Nc2ccncn2)c1=O | enzyme activity, inhibitor | 1 µM | inhibition | 13%
